Results as given in ChEMBL document CHEMBL1158756, “Hassallidin A, a glycosylated lipopeptide with antifungal activity from the cyanobacterium Hassallia sp” (2005).
≈ marks a conversion by molar mass, not a printed value. Calls of active or inactive are those of the source. The rule behind the calls is not given here. Positions of bridges follow the written chain, without caps; N, C: chain ends. Non-standard residues stand in square brackets, D forms with d. Residues, ends and D or L forms follow the SMILES beside them. *: point of attachment. X2 = OC[C@H]1O[C@@H](*)[C@@H](O)[C@@H](O)[C@@H]1O; NMeT = CN[C@H](C(=O)O)[C@@H](C)O; X1 = CCCCCCCCCCCC(O)C(O)C(=O)*; Dhb = C/C=C(\N)C(=O)O

Experiments:
Ustilago maydis = test: Antifungal activity against Ustilago maydis at 10 ug by disk diffusion assay; type: functional, organism-based; conditions: Mycosarcoma maydis
How it was run: (§1)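 Disk diffusion on malt agar plates; each disk carried 10 µg in 30 µL of 50% MeOH.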

Aspergillus fumigatus [1] = test: Antifungal activity against Aspergillus fumigatus after 48 hrs; type: functional
How it was run: (§2)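 Broth microdilution in RPMI-1640; each well held 240 µL medium, 10 µL inoculum (prepared per NCCLS guidelines) and 50 µL of test solution in 50% MeOH. The test solution was a 2-fold series from a 92 µg/mL stock, 4.6 down to 0.14 µg per 50 µL. A drug-free well served as control. Incubation at 35 °C, 24 h for C. albicans and 48 h for A. fumigatus. Growth was read as OD595. MIC was the highest dilution well free from growth. Run in triplicate.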

Bacillus subtilis = test: Antimicrobial activity against Bacillus subtilis at 10 ug by disk diffusion assay; type: functional, organism-based
How it was run: (§3)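 Disk diffusion on LB-agar plates; each disk carried 10 µg in 30 µL of 50% MeOH.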

Penicillium sp. = test: Antifungal activity against Penicillium sp. at 10 ug by disk diffusion assay; type: functional, organism-based; how it was run: as §1
Aspergillus niger = test: Antifungal activity against Aspergillus niger at 10 ug by disk diffusion assay; type: functional, organism-based; how it was run: as §1
Nakaseomyces glabratus = test: Antifungal activity against Candida glabrata at 10 ug by disk diffusion assay; type: functional, organism-based; how it was run: as §1
Aspergillus fumigatus [2] = test: Antifungal activity against Aspergillus fumigatus at 10 ug by disk diffusion assay; type: functional, organism-based; how it was run: as §1
Escherichia coli = test: Antimicrobial activity against Escherichia coli at 10 ug by disk diffusion assay; type: functional, organism-based; how it was run: as §3
Candida albicans [3] = test: Antifungal activity against Candida albicans after 24 hrs; type: functional; how it was run: as §2
Fusarium sambucinum = test: Antifungal activity against Fusarium sambucinum at 10 ug by disk diffusion assay; type: functional, organism-based; how it was run: as §1
Candida albicans [4] = test: Antifungal activity against Candida albicans at 10 ug by disk diffusion assay; type: functional, organism-based; how it was run: as §1
Streptomyces = test: Antimicrobial activity against Streptomyces versicolor at 10 ug by disk diffusion assay; type: functional, organism-based; how it was run: as §3

MIC (Aspergillus fumigatus [1]): 4.8 µg/mL (≈ 3.47 µM)
MIC (Candida albicans [3]): 4.8 µg/mL (≈ 3.47 µM)
Compound: C/C=C1\NC(=O)[C@H](Cc2ccc(O)cc2)NC(=O)[C@H]([C@@H](C)O)NC(=O)[C@@H](NC(=O)[C@@H](NC(=O)C(O)C(O)CCCCCCCCCCC)[C@@H](C)O)[C@@H](C)OC(=O)[C@H](CCC(N)=O)NC(=O)[C@H]([C@@H](C)O[C@@H]2O[C@H](CO)[C@@H](O)[C@H](O)[C@@H]2O)N(C)C(=O)CNC(=O)[C@H](CCC(N)=O)NC1=O (some centres not stated) [HASSALLIDIN A] (X1-TTTY[Dhb]QG[NMeT](X2)Q; ester 2-C)
Activity (Ustilago maydis): Active
Activity (Bacillus subtilis): inactive
Activity (Penicillium sp.): Active
Activity (Aspergillus niger): Active
Activity (Nakaseomyces glabratus): Active
Activity (Aspergillus fumigatus [2]): Active
Activity (Escherichia coli): inactive
Activity (Fusarium sambucinum): Active
Activity (Candida albicans [4]): Active
Activity (Streptomyces): inactive
